Experimental data reported in ChEMBL document CHEMBL5113451, “Discovery of 2-thiobenzimidazoles as noncovalent inhibitors of SARS-CoV-2 main protease” (Bioorg Med Chem Lett, 2022).

These compounds were tested against T1, Replicase polyprotein 1ab (Severe acute respiratory syndrome coronavirus 2, UniProt P0DTD1) (assay: Inhibition of His6-tagged SARS-CoV-2 main protease expressed in Escherichia coli BL21 (DE3) using DABCYL-KTSAVLQ1SGFRKM-E(EDANS)-NH2 as substrate preincubated for 15 mins followed by substrate addition by FRET analysis).
Procedure, shortened: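 Inhibitor preincubated 15 min at 30 °C, then dabcyl-edans substrate added. Fluorescence followed at 90 s intervals. […] Three independent experiments.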
`COc1ccc2nc(SC(Cc3ccco3)C(=O)N3CCOC3=O)n(Cc3ccccc3)c2c1` (configuration not stated) showed an IC50 of 53.9 µM.
`O=C1OCCN1C(=O)C(Cc1ccccc1)Sc1nc2cc(Cl)ccc2n1Cc1ccccc1` (configuration not stated) gave an IC50 of 26.7 µM.
In the case of `O=C(CSc1nc2cc(Cl)c(O)cc2n1Cc1ccccc1)N1CCOC1=O`, the IC50 is reported as 35.8 µM.
Work on `O=C1OCCN1C(=O)C(Cc1ccco1)Sc1nc2cc(Cl)c(O)cc2n1Cc1ccccc1` (configuration not stated) yielded an IC50 of 46.1 µM.
`O=C1NCCN1C(=O)C(Cc1ccccc1)Sc1nc2cc(Cl)ccc2n1Cc1ccccc1` (configuration not stated) showed an IC50 of 29.9 µM.
`O=C1OCCN1C(=O)C(Cc1ccco1)Sc1nc2ccc(Cl)cc2n1Cc1ccccc1` (configuration not stated) was tested, and the IC50 was 52.9 µM.
Work on `O=C(CSc1nc2cc(Cl)ccc2n1Cc1ccccc1)N1CCNC1=O` yielded an IC50 of 24.2 µM.
`O=C(CSc1nc2cc(Cl)c(Cl)cc2n1Cc1ccccc1)N1CCOC1=O` gave an IC50 of 29.5 µM.
`O=C1OCCN1C(=O)C(Cc1ccco1)Sc1nc2ccc(O)cc2n1Cc1ccccc1` (configuration not stated) showed an IC50 of 55.8 µM.
In the case of `COc1cc2c(cc1Cl)nc(SC(Cc1ccco1)C(=O)N1CCOC1=O)n2Cc1ccccc1` (configuration not stated), the IC50 is reported as 27.7 µM.
`O=C1OCCN1C(=O)C(Cc1ccco1)Sc1nc2cc(Cl)ccc2n1Cc1ccccc1` (configuration not stated) gave an IC50 of 14.9 µM.
For `O=C1OCCN1C(=O)C(Cc1ccco1)Sc1nc2cc(Cl)c(Cl)cc2n1Cc1ccccc1` (configuration not stated), the IC50 was 30.8 µM.
With `Cc1ccc2c(c1)nc(SC(Cc1ccccc1)C(=O)N1CCOC1=O)n2Cc1ccccc1` (configuration not stated) the IC50 was 36.5 µM.
`Cc1ccc2c(c1)nc(SC(Cc1ccccc1)C(=O)N1CCNC1=O)n2Cc1ccccc1` (configuration not stated) was tested, and the IC50 was 32.4 µM.
In the case of `O=C(CSc1nc2cc(Cl)ccc2n1Cc1ccccc1)N1CCOC1=O`, the IC50 is reported as 62.2 µM.
`CC(C)(C)c1ccc2c(c1)nc(SCC(=O)N1CCOC1=O)n2Cc1ccccc1` gave an IC50 of 35.1 µM.
`COc1cc2c(cc1Cl)nc(SCC(=O)N1CCOC1=O)n2Cc1ccccc1` was tested, and the IC50 was 52.5 µM.
For `CC(C)(C)c1ccc2c(c1)nc(SC(Cc1ccccc1)C(=O)N1CCOC1=O)n2Cc1ccccc1` (configuration not stated), the IC50 was 29.5 µM.

The compounds below were run against T1, Replicase polyprotein 1ab (assay: Inhibition of His6-tagged SARS-CoV-2 main protease expressed in Escherichia coli BL21 (DE3) using DABCYL-KTSAVLQ1SGFRKM-E(EDANS)-NH2 as substrate preincubated for 15 mins followed by substrate addition in presence of Triton-X by FRET analysis).
With `COCCn1c(C(=O)NCC(O)c2ccccc2)nc2ccccc2c1=O` (configuration not stated) the IC50 was 54 µM.
In the case of `O=C(CSc1nc2cc(Cl)ccc2n1Cc1ccccc1)N1CCNC1=O`, the IC50 is reported as 24.2 µM.

These compounds were tested against Replicase polyprotein 1ab (Severe acute respiratory syndrome coronavirus 2) (UniProt P0DTD1) (assay: Inhibition of His6-tagged SARS-CoV-2 main protease expressed in Escherichia coli BL21 (DE3) assessed as residual enzyme activity using DABCYL-KTSAVLQ1SGFRKM-E(EDANS)-NH2 as substrate at 50 uM preincubated for 15 mins followed by substrate addition by FRET analysis).
Procedure, shortened: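 Compound at 50 µM preincubated 15 min at 30 °C before dabcyl-edans peptide added. Fluorescence read every 90 s for about 2.5 h, baseline subtracted.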
With `COCCn1c(C(=O)NCC(O)c2ccccc2)nc2ccccc2c1=O` (configuration not stated) the Activity was 50%.
In the case of `O=C(CSc1nc2cc(Cl)ccc2n1Cc1ccccc1)N1CCNC1=O`, the Activity is reported as 50%.
